Laboratory results reported in ChEMBL document CHEMBL1157882, “Novel 2-[(benzylamino)methyl]pyrrolidine-3,4-diol derivatives as alpha-mannosidase inhibitors and with antitumor activities against hematological and solid malignancies” (Bioorg Med Chem, 2010).
pIC50, pKi: −log10 of the molar value. The source made the active and inactive calls. The calls are words filed in the database; no cut-off is given here.

What was measured:
[1] = system: SK-BR-3; test: Cytotoxicity against human SKBR3 cells after 72 hrs by colorimetric assay; assay type: functional, cell-based; settings: Homo sapiens, SK-BR-3, 72 h; read-out: IC50
Outline: (§1)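 Cells grown in McCoy's medium (adherent lines) or RPMI-1640 (U266), each with 10% FBS, L-glutamine and antibiotics, at 37 °C in 5% CO₂. Compound dissolved as a 100 mM DMSO stock, final DMSO ≤0.4%. Cells were exposed for 72 h across a 10^-2 to 400 µM range. Viability was read by CellTiter 96 Aqueous (2–4 h incubation, absorbance 490 nm). Triplicate wells; IC50 from curve fitting.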

[2] = system: PC-3; test: Cytotoxicity against human PC3 cells after 72 hrs by colorimetric assay; assay type: functional, cell-based; settings: Homo sapiens, PC-3, 72 h; read-out: IC50; outline: as §1
[3] = system: MDA-MB-231; test: Cytotoxicity against human MDA-MB-231 cells after 72 hrs by colorimetric assay; assay type: functional, cell-based; settings: Homo sapiens, MDA-MB-231, 72 h; read-out: IC50; outline: as §1
[4] = Cytotoxicity in human multiple myeloma cells assessed as viable cells at 50 uM after 24 hrs by annexin V/propidium iodide staining based flow cytometry (reference value: 48.2%); assay type: functional; settings: Multiple myeloma cell, read-out: Activity
[5] = system: BT-474; test: Cytotoxicity against human BT474 cells after 72 hrs by colorimetric assay; assay type: functional, cell-based; settings: Homo sapiens, BT-474, 72 h; read-out: IC50; outline: as §1
[6] = target: T1, Beta-galactosidase (Aspergillus oryzae) (UniProt Q2U7N3); test: Inhibition of beta-galactosidase from Aspergillus oryzae at 1 mM at pH 4
T1 sequence (whole entry): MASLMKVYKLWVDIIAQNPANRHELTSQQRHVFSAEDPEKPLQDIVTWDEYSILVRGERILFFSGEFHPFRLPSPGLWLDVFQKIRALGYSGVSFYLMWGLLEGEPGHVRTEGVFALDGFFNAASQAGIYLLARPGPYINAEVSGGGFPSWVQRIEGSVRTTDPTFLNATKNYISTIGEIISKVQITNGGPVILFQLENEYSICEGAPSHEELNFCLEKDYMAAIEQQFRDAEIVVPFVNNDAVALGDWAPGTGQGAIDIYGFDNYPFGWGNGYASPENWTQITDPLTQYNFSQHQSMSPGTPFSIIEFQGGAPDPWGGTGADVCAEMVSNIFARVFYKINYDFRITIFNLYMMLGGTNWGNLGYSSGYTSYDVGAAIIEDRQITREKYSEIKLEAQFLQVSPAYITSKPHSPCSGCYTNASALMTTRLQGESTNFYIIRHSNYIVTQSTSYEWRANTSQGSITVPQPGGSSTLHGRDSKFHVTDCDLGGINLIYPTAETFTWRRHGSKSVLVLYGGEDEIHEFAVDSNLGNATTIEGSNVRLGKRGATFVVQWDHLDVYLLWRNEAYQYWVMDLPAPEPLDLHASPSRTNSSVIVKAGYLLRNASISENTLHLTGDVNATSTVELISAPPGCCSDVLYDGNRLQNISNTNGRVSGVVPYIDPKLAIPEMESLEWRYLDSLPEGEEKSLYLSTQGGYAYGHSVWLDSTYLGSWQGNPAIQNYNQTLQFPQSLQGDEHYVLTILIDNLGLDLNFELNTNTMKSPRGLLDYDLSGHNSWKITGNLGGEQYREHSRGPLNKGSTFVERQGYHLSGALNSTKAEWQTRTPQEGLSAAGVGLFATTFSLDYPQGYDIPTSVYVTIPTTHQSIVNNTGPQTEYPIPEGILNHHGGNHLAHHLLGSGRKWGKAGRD
Outline: (§2)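 Glycosidase panel of commercial enzymes assayed at each enzyme's optimal pH with compound at 1 mM; percentage inhibition of enzyme activity calculated.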

[7] = target: Glucoamylase (Aspergillus niger) (UniProt P69328); test: Inhibition of amyloglucosidase from Aspergillus niger at 1 mM at pH 5; outline: as §2
Sequence of Glucoamylase (Aspergillus niger) (P69328 whole entry): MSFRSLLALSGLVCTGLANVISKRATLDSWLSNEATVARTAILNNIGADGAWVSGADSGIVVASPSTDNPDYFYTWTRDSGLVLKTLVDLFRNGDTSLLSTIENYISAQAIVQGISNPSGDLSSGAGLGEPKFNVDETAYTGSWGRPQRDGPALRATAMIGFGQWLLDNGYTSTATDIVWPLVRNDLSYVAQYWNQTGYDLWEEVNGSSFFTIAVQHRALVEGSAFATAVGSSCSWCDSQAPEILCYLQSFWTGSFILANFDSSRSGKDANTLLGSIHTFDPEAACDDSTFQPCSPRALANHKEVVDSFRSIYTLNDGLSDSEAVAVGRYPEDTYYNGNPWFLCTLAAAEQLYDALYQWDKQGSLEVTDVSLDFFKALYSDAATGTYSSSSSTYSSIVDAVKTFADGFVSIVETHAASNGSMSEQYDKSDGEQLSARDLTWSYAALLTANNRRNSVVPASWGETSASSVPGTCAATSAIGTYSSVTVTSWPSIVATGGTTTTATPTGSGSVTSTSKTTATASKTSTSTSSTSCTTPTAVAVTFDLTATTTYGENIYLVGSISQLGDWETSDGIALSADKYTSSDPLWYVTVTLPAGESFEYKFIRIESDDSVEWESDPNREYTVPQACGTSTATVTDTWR

[8] = system: SK-BR-3; test: Decrease in ID1 mRNA level in human SKBR3 cells at 50 uM after 12 hrs by TLDA; assay type: functional, cell-based
Outline: (§3)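 SKBR3 and MCF7 cells seeded at 2 × 10⁵ per well, treated 12 h with 50 µM compound (DMSO stock); total RNA extracted, cDNA made with random hexamers, gene expression profiled by TaqMan low-density arrays (qPCR, duplicate per gene). Normalised to RPLP0; fold change versus DMSO vehicle-treated cells, calculated as 2^-ΔΔCT.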

[9] = Cytotoxicity in human multiple myeloma cells assessed as viable cells at 100 uM after 24 hrs by annexin V/propidium iodide staining based flow cytometry (reference value: 48.2%); assay type: functional; settings: Multiple myeloma cell, read-out: Activity
[10] = system: SK-BR-3; test: Increase in CDKN1A mRNA level in human SKBR3 cells at 50 uM after 12 hrs by TLDA; assay type: functional, cell-based; outline: as §3
[11] = system: MCF7; test: Decrease in cyclinE1 mRNA level in human MCF7 cells at 50 uM after 12 hrs by TLDA; assay type: functional, cell-based; outline: as §3
[12] = system: Prunus dulcis; test: Inhibition of beta-glucosidase from almond at 1 mM at pH 5; outline: as §2
[13] = system: MCF7; test: Increase in CDKN1C mRNA level in human MCF7 cells at 50 uM after 12 hrs by TLDA; assay type: functional, cell-based; outline: as §3
[14] = system: SK-BR-3; test: Cell cycle arrest in human SKBR3 cells by accumulation of cells at S phase at 100 uM after 48 hrs by propidium iodide-staining based flow cytometry (reference value: 30%); assay type: functional
[15] = Inhibition of alpha-mannosidase from jack bean at pH 5; set-up: species or system Canavalia ensiformis
[16] = system: A549; test: Cytotoxicity against human A549 cells after 72 hrs by colorimetric assay; assay type: functional, cell-based; settings: Homo sapiens, A549, 72 h; read-out: IC50; outline: as §1
[17] = Cytotoxicity in human B-CLL assessed as late apoptotic/necrotic cells at 50 uM after 24 hrs by annexin V/propidium iodide staining based flow cytometry (reference value: 10 to 14.7%); assay type: functional
[18] = system: SK-BR-3; test: Decrease in cyclinE1 mRNA level in human SKBR3 cells at 50 uM after 12 hrs by TLDA; assay type: functional, cell-based; outline: as §3
[19] = Cytotoxicity in human multiple myeloma cells assessed as pre-necrotic cells at 200 uM after 24 hrs by annexin V/propidium iodide staining based flow cytometry (reference value: 42.1%); assay type: functional, Multiple myeloma cell
[20] = system: Aspergillus niger; test: Inhibition of beta-xylosidase from Aspergillus niger at pH 5; set-up: concentration or dose not given beside the values; settings: concentration not given here
[21] = system: SK-BR-3; test: Cell cycle arrest in human SKBR3 cells by accumulation of cells at G1 phase at 100 uM after 48 hrs by propidium iodide-staining based flow cytometry (reference value: 54%); assay type: functional
[22] = system: Helix pomatia; test: Inhibition of beta-mannosidase from snail at pH 4; set-up: concentration or dose not given beside the values; settings: concentration not given here
[23] = Cytotoxicity in human multiple myeloma cells assessed as late apoptotic/necrotic cells at 200 uM after 24 hrs by annexin V/propidium iodide staining based flow cytometry (reference value: 9.1%); assay type: functional, Multiple myeloma cell
[24] = target: Beta-galactosidase (Escherichia coli) (UniProt Q8VNN2); test: Inhibition of beta-galactosidase from Escherichia coli at 1 mM at pH 7; outline: as §2
Sequence of Beta-galactosidase (Escherichia coli) (Q8VNN2 whole entry, looked up): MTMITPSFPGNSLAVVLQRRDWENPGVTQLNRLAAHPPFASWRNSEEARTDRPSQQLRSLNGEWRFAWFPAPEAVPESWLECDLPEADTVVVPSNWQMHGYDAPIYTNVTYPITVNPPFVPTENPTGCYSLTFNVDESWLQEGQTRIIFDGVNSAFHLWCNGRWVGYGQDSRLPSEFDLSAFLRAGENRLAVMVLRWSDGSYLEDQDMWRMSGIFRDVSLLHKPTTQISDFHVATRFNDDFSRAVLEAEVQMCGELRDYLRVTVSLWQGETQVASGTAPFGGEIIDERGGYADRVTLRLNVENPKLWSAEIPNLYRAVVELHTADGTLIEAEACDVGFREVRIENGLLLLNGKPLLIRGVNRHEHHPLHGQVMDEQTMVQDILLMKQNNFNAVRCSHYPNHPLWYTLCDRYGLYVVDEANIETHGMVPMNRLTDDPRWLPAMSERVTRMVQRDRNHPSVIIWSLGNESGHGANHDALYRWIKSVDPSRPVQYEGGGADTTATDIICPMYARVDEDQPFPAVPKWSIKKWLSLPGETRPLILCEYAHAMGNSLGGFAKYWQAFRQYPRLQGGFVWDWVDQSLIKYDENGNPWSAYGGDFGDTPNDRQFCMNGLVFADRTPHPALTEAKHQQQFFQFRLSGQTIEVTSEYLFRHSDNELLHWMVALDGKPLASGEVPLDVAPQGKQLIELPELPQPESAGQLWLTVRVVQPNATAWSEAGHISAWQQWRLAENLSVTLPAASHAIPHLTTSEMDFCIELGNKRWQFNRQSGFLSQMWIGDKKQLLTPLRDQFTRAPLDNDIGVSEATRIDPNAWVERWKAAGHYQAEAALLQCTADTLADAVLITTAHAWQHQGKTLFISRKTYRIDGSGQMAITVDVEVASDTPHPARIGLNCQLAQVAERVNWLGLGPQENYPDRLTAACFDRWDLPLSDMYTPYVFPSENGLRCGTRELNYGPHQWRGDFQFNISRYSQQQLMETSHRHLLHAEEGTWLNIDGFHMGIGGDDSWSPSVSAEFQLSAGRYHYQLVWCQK

[25] = system: U-266; test: Cytotoxicity against human U266 cells after 72 hrs by colorimetric assay; assay type: functional, cell-based; settings: Homo sapiens, U-266, 72 h; read-out: IC50; outline: as §1
[26] = Cytotoxicity in human B-CLL assessed as late apoptotic/necrotic cells at 200 uM after 24 hrs by annexin V/propidium iodide staining based flow cytometry (reference value: 10 to 14.7%); assay type: functional
[27] = system: Oryza sativa; test: Inhibition of alpha-glucosidase from rice at 1 mM at pH 4; outline: as §2

OC[C@H](NC[C@H]1NC[C@H](O)[C@@H]1O)c1ccc(-c2ccc(C(F)(F)F)cc2)cc1
pIC50 [1]: 4.32
pIC50 [2]: 3.88
pIC50 [3]: 4.18
viability at 50 µM [4]: 42.8%
pIC50 [5]: 4.03
inhibition [6]: < 10%
inhibition [7]: < 10%
Activity [8]: Active
viability at 100 µM [9]: 27.6%
Activity [10]: Active
Activity [11]: Active
inhibition [12]: 50%
Activity [13]: Active
Activity [14]: 9%
pIC50 [15]: 5.30
pKi [15]: 5.57
pIC50 [16]: 3.82
Activity [17]: 10.1%
Activity [18]: Active
Activity [19]: 21.3%
inhibition [20]: 52%
Activity [21]: 48%
inhibition [22]: < 10%
Activity [23]: 75.4%
inhibition [24]: < 10%
pIC50 [25]: 4.30
Activity [26]: 55.6%
inhibition [27]: < 10%
